Assay results taken from ChEMBL document CHEMBL3414496, “Synthesis and biological evaluation of novel 2-heteroarylimino-1,3-thiazolidin-4-ones as potential anti-tumor agents” (Eur J Med Chem, 2015).

Legend:
Type in all cases: functional
HT-29 [1] = assay: Induction of HO1 expression in human HT-29 cells at 3.8 uM after 6 hrs by Western blotting method
In short: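 HT29 whole-cell lysates in Hepes/KOH pH 7.5 with EDTA, KCl, NP40, DTT, protease inhibitors; 50 µg protein on 10–15% SDS-PAGE, nitrocellulose, overnight 4°C primary antibody (GCL 1:500, HO-1 1:1000), HRP secondary, chemiluminescence. Bands normalized to GAPDH (1:10 000), DMSO ratio set at 1.00; representative of three independent experiments.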

HT-29 [2] = assay: Induction of NQO1 expression in human HT-29 cells at 3.8 uM after 6 hrs by Western blotting method
In short: (§1)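 Whole-cell lysates from treated HT29 cells in pH 7.5 Hepes/KOH buffer with EDTA, KCl, Igepal, DTT and protease inhibitors. 50 µg protein run on 10-15% SDS-PAGE and transferred to nitrocellulose. Probed overnight at 4°C with anti-HO-1 (1:1 000), anti-NQO1 (1:1 000) or anti-GCL (1:500), then HRP secondary for 45 min and chemiluminescence. Bands normalized to GAPDH (1:10 000), with the DMSO ratio set to 1.00. Representative of three experiments.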

HT-29 [3] = assay: Induction of NQO1 expression in human HT-29 cells at 10 uM after 4 hrs by Western blotting method; in short: as §1

Structure (SMILES) | fold change (FC) (HT-29 [1]) | fold change (FC) (HT-29 [2]) | fold change (FC) (HT-29 [3])
COc1ccc(/C=C2\S/C(=N\c3csc(-c4ccc(Cl)cc4)c3)NC2=O)cc1 | 1 | 0.9 | 
COc1ccc(/C=C2\S/C(=N\c3csc(-c4ccc(Cl)cc4)c3)NC2=O)cc1OC |  |  | 1.26
